High-throughput results as filed in PubChem.
MrgX1 PAM: positive allosteric modulators of MrgX1, primary screen, HEK293 cells, Fluo-4 calcium flux; Mas-related G-protein coupled receptor member X1 (Homo sapiens), Q96LB2; FDSS; active compounds read high; B-score at 10 µM; hit rate 0.63% among 310,000; AID 588675, 2011;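 active means plate-corrected calcium response at least 3 library SD above typical, normal starting fluorescence, not activating the receptor alone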;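 further: compound read alongside a low EC10 to EC30 dose of BAM8-22 agonist; peak minus trough fluorescence over baseline measured at the second addition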
Target sequence (Q96LB2 whole entry, looked up): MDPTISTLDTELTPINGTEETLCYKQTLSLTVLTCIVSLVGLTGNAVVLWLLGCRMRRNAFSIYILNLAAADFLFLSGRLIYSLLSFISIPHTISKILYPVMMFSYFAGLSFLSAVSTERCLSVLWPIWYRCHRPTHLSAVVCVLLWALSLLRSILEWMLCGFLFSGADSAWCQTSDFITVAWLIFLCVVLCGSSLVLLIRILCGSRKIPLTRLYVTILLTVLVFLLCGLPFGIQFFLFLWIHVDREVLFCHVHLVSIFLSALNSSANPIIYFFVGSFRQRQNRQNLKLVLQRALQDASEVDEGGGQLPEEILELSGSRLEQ
RGS4 act: RGS4 potentiators or activators, primary screen, cell-based, HEK293 M3R inducible RGS4, calcium flux; B-score at 10 µM; hit rate 0.92% among 310,000; carbachol calcium flux Fluo4; active compounds read low;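 active means B-score of the integrated calcium signal more than 4 SD below the library mean, with starting fluorescence not abnormally high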;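 further: negative B-score means reduced calcium response which marks RGS4 activation or potentiation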
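Also added: carbachol at ECmax as muscarinic agonist stimulus; Assay system: HEK293 cells with stable M3R and inducible RGS4; Timing: overnight RGS4 induction, 30 min dye load 37 °C, 20 min compound RT; Measured by: Fluo4-AM (2 µM) calcium-flux fluorescence, kinetic read.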
RGS4 block: RGS4 inhibitors, primary screen, cell-based, HEK293 M3R inducible RGS4, calcium flux. Fluo-4 calcium flux; active compounds read high; triggered by carbachol at its EC20. B-score at 10 µM. hit rate 0.45% among 310,000;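 active means B-score, a plate-corrected calcium signal, over three deviations above library mean, with baseline fluorescence within five deviations of library mean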;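 further: RGS4 expression induced by doxycycline in cells with stable M3 receptor; B-score is computed from the integrated fluorescence ratio over baseline after carbachol; higher B-score means a larger calcium signal and so more RGS4 inhibition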
Target sequence (P49798 whole entry, looked up): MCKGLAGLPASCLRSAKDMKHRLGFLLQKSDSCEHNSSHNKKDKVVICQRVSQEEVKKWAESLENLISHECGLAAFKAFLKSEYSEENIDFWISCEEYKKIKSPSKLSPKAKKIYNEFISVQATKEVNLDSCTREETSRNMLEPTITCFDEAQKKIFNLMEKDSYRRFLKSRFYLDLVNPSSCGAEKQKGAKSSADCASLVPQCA
MrgX1 antag: antagonists of human MrgX1 receptor, primary screen, HEK293 cells, Fluo-4 calcium flux; Mas-related G-protein coupled receptor member X1 (Homo sapiens), Q96LB2; hit rate 1.3% among 310,000; B-score at 10 µM; BAM8-22 antagonism; active compounds read low;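 active means calcium-response B-score plate-corrected more than 3 library SD below zero, starting fluorescence within 5 deviations, no agonist response on first addition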;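 further: peak minus trough fluorescence over baseline after final BAM8-22 challenge near maximal dose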
MrgX1 agonist: agonists of human MrgX1 receptor, primary screen, HEK293 cells, Fluo-4 calcium flux; hit rate 0.44% among 310,000; AID 588627, 2011; Fluo-4 calcium fluorescence, agonist mode; active compounds read high; Mas-related G-protein coupled receptor member X1 (Homo sapiens), Q96LB2; B-score at 10 µM;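 active means calcium response B-score plate-corrected fluorescence ratio at least 3 library SD, with starting fluorescence B-score inside 5 SD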
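Test system: HEK293 cells stably expressing human MrgX1 receptor; amount: 15,000 cells per well; doses: compound delivered in addition one of three; times: overnight plating before 1 h dye loading; detection: Fluo-4 NW calcium-flux fluorescence, kinetic read; read-out basis: B-scored fluorescence response ratio; controls: positive and negative controls per plate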
MrgX1 antag conf: MrgX1 receptor antagonists, duplicate retest, confirmation, HEK293 cells, Fluo-4 calcium flux; hit rate 19% among 2,300; BAM8-22 calcium flux; active compounds read low; shares compounds with MrgX1 antag; remaining BAM8-22 calcium response % of control (active compounds read low), % at 10 µM;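 active means remaining agonist calcium response no higher than 100% minus 3 SD of agonist-only control wells, with starting fluorescence near control levels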;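 further: agonist BAM8-22 given at a near maximal EC90 to ECmax level; peak minus minimum fluorescence divided by baseline after agonist addition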
HEK293 Ca flux: nonspecific calcium signal in parental HEK293, confirmation, counter-screen for MrgX1 antagonist project, parental HEK293 cells, Fluo-4 calcium flux; hit rate 2% among 4,000; shares compounds with MrgX1 antag; fluorescence ratio F(max-min)/F0 at 10 µM; Fluo-4 calcium fluorescence, FDSS;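 active means duplicate-averaged calcium fluorescence ratio at least three times the standard deviation of buffer wells, a nonspecific response in parental cells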
HEK293 Ca counter: calcium response in parental HEK293 cells, primary screen, counter-screen for MrgX1 allosteric activator project, cell-based, Fluo-4 calcium flux, duplicate; AID 624114, 2012; fluorescence ratio F(max-min)/F0 at 10 µM; Fluo-4 fluorescence ratio; active compounds read high; hit rate 0.4% among 4,000; shares compounds with MrgX1 antag;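 active means calcium fluorescence ratio, averaged over duplicates, at least 3 SD of the buffer-well ratio, meaning a nonspecific response in receptor-free cells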;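 further: untransfected parental HEK293 lacking MrgX1 used as counterscreen for MrgX1 allosteric activators; fluorescence change taken during the second addition on a kinetic imager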
HEK293 Ca cntr2: calcium response in parental HEK293 cells, primary screen, counter-screen for MrgX1 agonist project, cell-based, Fluo-4 calcium flux, duplicate, agonist mode; hit rate 8.7% among 4,000; shares compounds with MrgX1 antag; fluorescence ratio F(max-min)/F0 at 10 µM; AID 624115, 2012; Fluo-4 calcium fluorescence (FDSS); active compounds read high;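 active means calcium fluorescence ratio at least three times the spread of buffer wells, meaning a non-specific response in parental cells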
The depositor's hits bear a star. The list is not random: actives were taken first. Their share in the collection is about 3.5%.

What do the screens show for `Cc1cc(=O)oc2cc(OCC(=O)N3CCC(C(N)=O)CC3)ccc12`?
MrgX1 PAM: inactive; RGS4 act: inactive; RGS4 block: inactive; MrgX1 antag: inactive; MrgX1 agonist: inactive

Results for O=C(c1cc(COc2cccc3cnccc23)on1)N1CCC(c2ccccc2Cl)C1 (stereo not drawn) ?
MrgX1 PAM: inactive; RGS4 act: inactive; RGS4 block: inactive; MrgX1 antag: -4.6*; MrgX1 agonist: inactive; MrgX1 antag conf: inactive; HEK293 Ca flux: inactive; HEK293 Ca counter: inactive; HEK293 Ca cntr2: inactive

How did NC1=NC(c2ccccc2Cl)n2c(nc3ccccc32)N1 (stereo not drawn) do in these assays?
MrgX1 PAM: inactive; RGS4 act: inactive; RGS4 block: inactive; MrgX1 antag: -8.6*; MrgX1 agonist: inactive; MrgX1 antag conf: inactive; HEK293 Ca flux: inactive; HEK293 Ca counter: inactive; HEK293 Ca cntr2: inactive

What do the screens show for `COc1ccc(-c2cc(-c3ccc(Cl)cc3)c(C#N)c(SCC(=O)O)n2)cc1`?
MrgX1 PAM: inactive; RGS4 act: inactive; RGS4 block: inactive; MrgX1 antag: -5.9*; MrgX1 agonist: inactive; MrgX1 antag conf: inactive; HEK293 Ca flux: inactive; HEK293 Ca counter: inactive; HEK293 Ca cntr2: inactive

How did Cc1ccc(S(=O)(=O)c2nc(-c3cccs3)oc2SCC(N)=O)cc1 do in these assays?
MrgX1 PAM: inactive; RGS4 act: inactive; RGS4 block: inactive; MrgX1 antag: -7.1*; MrgX1 agonist: inactive; MrgX1 antag conf: inactive; HEK293 Ca flux: inactive; HEK293 Ca counter: inactive; HEK293 Ca cntr2: inactive

Results for C=CCNc1ncnc2c1[nH]c1ccccc12 ?
MrgX1 PAM: inactive; RGS4 act: inactive; RGS4 block: inactive; MrgX1 antag: inactive; MrgX1 agonist: inactive

Results for O=C(O)c1[nH]c2ccccc2c1C(c1cc(Br)ccc1O)c1c(C(=O)O)[nH]c2ccccc12 ?
MrgX1 PAM: inactive; RGS4 act: inactive; RGS4 block: inactive; MrgX1 antag: inactive; MrgX1 agonist: inactive

How did Cc1cc(Br)ccc1NCc1ccccn1 do in these assays?
MrgX1 PAM: inactive; RGS4 act: inactive; RGS4 block: inactive; MrgX1 antag: -6*; MrgX1 agonist: inactive; MrgX1 antag conf: inactive; HEK293 Ca flux: inactive; HEK293 Ca counter: inactive; HEK293 Ca cntr2: inactive

What do the screens show for `O=C1CC(C(=O)O)C2(CCCC2)O1` (stereo not drawn)?
MrgX1 PAM: inactive; RGS4 act: inactive; RGS4 block: inactive; MrgX1 antag: -5.2*; MrgX1 agonist: inactive; MrgX1 antag conf: inactive; HEK293 Ca flux: inactive; HEK293 Ca counter: inactive; HEK293 Ca cntr2: inactive

How did COC(=O)c1ccccc1NC(=O)CC(=O)Nc1ccccc1C(=O)OC do in these assays?
MrgX1 PAM: inactive; RGS4 act: inactive; RGS4 block: inactive; MrgX1 antag: inactive; MrgX1 agonist: inactive

What do the screens show for `Cc1nn2c(NCCN3CCOCC3)c3c(nc2c1-c1ccccc1)CCCC3`?
MrgX1 PAM: inactive; RGS4 act: inactive; RGS4 block: inactive; MrgX1 antag: -5.9*; MrgX1 agonist: inactive; MrgX1 antag conf: inactive; HEK293 Ca flux: inactive; HEK293 Ca counter: inactive; HEK293 Ca cntr2: inactive

How did COCCNC(=O)C(c1cccnc1)N(Cc1ccc(C)cc1)C(=O)Cn1nnc2ccccc21 (stereo not drawn) do in these assays?
MrgX1 PAM: inactive; RGS4 act: inactive; RGS4 block: inactive; MrgX1 antag: inactive; MrgX1 agonist: inactive

Results for COc1ccc(S(=O)(=O)n2ccc(C(C)Oc3ccc(-c4ccccc4)c(F)c3)n2)cc1 (stereo not drawn) ?
MrgX1 PAM: inactive; RGS4 act: inactive; RGS4 block: inactive; MrgX1 antag: -6.6*; MrgX1 agonist: inactive; MrgX1 antag conf: inactive; HEK293 Ca flux: inactive; HEK293 Ca counter: inactive; HEK293 Ca cntr2: inactive

Results for CS(=O)(=O)c1ncc(Cl)c(C(=O)Nc2ccc(OC(F)F)cc2)n1 ?
MrgX1 PAM: inactive; RGS4 act: inactive; RGS4 block: inactive; MrgX1 antag: -4.9*; MrgX1 agonist: inactive; MrgX1 antag conf: inactive; HEK293 Ca flux: inactive; HEK293 Ca counter: inactive; HEK293 Ca cntr2: inactive

What do the screens show for `COc1cc(/C=C2\SC(N3CCc4ccccc4C3)=NC2=O)cc(OC)c1OC`?
MrgX1 PAM: inactive; RGS4 act: inactive; RGS4 block: inactive; MrgX1 antag: inactive; MrgX1 agonist: inactive

How did CO/N=C/C(c1ccc(Cl)nc1)S(=O)(=O)c1ccccc1 (stereo not drawn) do in these assays?
MrgX1 PAM: inactive; RGS4 act: inactive; RGS4 block: inactive; MrgX1 antag: inactive; MrgX1 agonist: inactive

What do the screens show for `Cc1cccc(NC(=O)CSc2nnc(-c3ccncc3)n2CC2CCCO2)c1` (stereo not drawn)?
MrgX1 PAM: inactive; RGS4 act: inactive; RGS4 block: inactive; MrgX1 antag: inactive; MrgX1 agonist: inactive

Results for O=C(Nc1nc(-c2ccccc2)cs1)c1ccc2c(=O)n3c(nc2c1)CCCCC3 ?
MrgX1 PAM: inactive; RGS4 act: inactive; RGS4 block: inactive; MrgX1 antag: -12*; MrgX1 agonist: inactive; MrgX1 antag conf: 9.6%*; HEK293 Ca flux: inactive; HEK293 Ca counter: inactive; HEK293 Ca cntr2: inactive

How did CCOC(=O)c1csc(NC(=O)CCSc2ccccc2)n1 do in these assays?
MrgX1 PAM: inactive; RGS4 act: inactive; RGS4 block: inactive; MrgX1 antag: -5.3*; MrgX1 agonist: inactive; MrgX1 antag conf: inactive; HEK293 Ca flux: inactive; HEK293 Ca counter: inactive; HEK293 Ca cntr2: inactive

What do the screens show for `CN1CCN(S(=O)(=O)c2ccc(NC(=S)NC(=O)C(C)(C)C)cc2)CC1`?
MrgX1 PAM: inactive; RGS4 act: inactive; RGS4 block: inactive; MrgX1 antag: inactive; MrgX1 agonist: inactive

What do the screens show for `CC(C)OP(=O)(OC(C)C)C(NC(=O)c1ccc(Br)cc1)c1ccccc1` (stereo not drawn)?
MrgX1 PAM: inactive; RGS4 act: inactive; RGS4 block: inactive; MrgX1 antag: inactive; MrgX1 agonist: inactive
